# This is a sample that favours compounds with a hit; in the whole collection about 0.55% have one here.
# TRPML3 ag – activates the human TRPML3 channel. Q8TDD5. activation, % at 3 µM. HEK293 TRPML3-YFP, Fluo-8 calcium fluorescence; 100% = the carbachol control signal. hit rate 0.29% among 220,000;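 active means activation above its plate's cutoff, the mean activation of the plate's test wells plus 3 SD, cut at about 12% in these data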;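 further: 0% = DMSO only wells and 100% = carbachol wells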
# Target sequence (Q8TDD5 whole entry, looked up): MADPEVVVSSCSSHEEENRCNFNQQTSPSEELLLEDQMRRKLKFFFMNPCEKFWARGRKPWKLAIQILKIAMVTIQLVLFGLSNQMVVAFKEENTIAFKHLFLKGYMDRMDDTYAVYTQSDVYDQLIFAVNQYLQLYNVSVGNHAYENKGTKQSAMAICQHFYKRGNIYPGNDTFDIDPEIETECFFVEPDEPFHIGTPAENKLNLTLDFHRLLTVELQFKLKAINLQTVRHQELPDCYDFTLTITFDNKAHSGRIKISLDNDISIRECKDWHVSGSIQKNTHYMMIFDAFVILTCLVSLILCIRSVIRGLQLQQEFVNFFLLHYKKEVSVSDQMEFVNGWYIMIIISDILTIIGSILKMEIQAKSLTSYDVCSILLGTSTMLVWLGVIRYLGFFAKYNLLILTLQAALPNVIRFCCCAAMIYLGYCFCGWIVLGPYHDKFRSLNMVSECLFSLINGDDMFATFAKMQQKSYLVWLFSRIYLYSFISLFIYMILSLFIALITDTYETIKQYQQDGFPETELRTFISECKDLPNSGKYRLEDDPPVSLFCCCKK
#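 Material: HEK293 cells stably carrying human TRPML3-YFP; compound dosing: single dose, 3 µM final nominal compound, 0.3% DMSO final; incubation: 1-h 37 °C dye load, 5-s basal, 120-s post-compound reads; technique: Fluo-8 intracellular calcium fluorescence, excitation 470-495 nm, emission 515-575 nm; read-out basis: percent activation from peak-to-basal fluorescence ratio, scaled between DMSO and carbachol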
# TRPN1 ag – zebrafish TRPN1 (NompC) channel agonism. AID 1424. HEK293 zebrafish TRPN1-YFP, Fluo-8 calcium fluorescence; 100% = response to 87 µM carbachol. activation, % at 3 µM. hit rate 0.18% among 220,000;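 active means activation above its plate's cutoff, the mean activation of test wells on that plate plus 3 SD, cut at about 19% in these data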;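 further: 0% = DMSO alone and 100% = 87 µM carbachol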
#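 Material: zebrafish TRPN1-YFP in HEK293 cells; Doses: single test compound dose, 3 µM nominal, 0.3% DMSO; Timing: dye loading 1 h at 37 °C, then 30 min room temperature; Technique: intracellular calcium fluorescence with Fluo-8; Benchmarks: high carbachol 87 µM, low DMSO alone.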
# V1aR counter – activates human V1a receptor in oxytocin agonist counter-screen; P37288; CHO-V1R cells, Fluo-8 calcium fluorescence, agonist mode; 0% DMSO, 100% 3 nM vasopressin; activation, % at 3 µM; hit rate 0.25% among 320,000;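 active means activation above the mean activation of all tested compounds plus 3 SD, per screening run, cut at about 20% in these data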;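 further: signal is peak over basal fluorescence ratio across a 100 second FLIPR read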
# OXTR potentiator – human OXTR potentiation | P30559 | AID 2445 | activation, % at 3 µM | CHO-OTR cells, Fluo-8 calcium fluorescence, potentiator mode; 0% = oxytocin EC15, 100% = EC100 | hit rate 0.061% among 320,000;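 active means activation above that plate's cutoff, the mean activation of tested compounds plus 3 SD, cut at about 6.6% in these data, passing the limit was not always enough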;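 further: 100% uses oxytocin at 75 nM as the full agonist control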
#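 Material: human OTR in CHO cells. Compound: 3.0 µM, one dose. Timing: compound 6 min at room temperature before oxytocin, 100 s read. Evaluation: % activation of max/min ratio relative to oxytocin controls. Replication: single well per compound, singlicate. Signal: Fluo-8 calcium dye fluorescence.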
# OXTR ag – agonists of human oxytocin receptor. P30559. CHO-OTR cells, Fluo-8 calcium fluorescence; normalized: DMSO 0%, oxytocin 100%. activation, % at 3 µM. hit rate 0.32% among 320,000. AID 2435;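 active means activation above the mean of all tested compounds plus 3 SD, cutoff set per screening run, cut at about 20% in these data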;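 further: peak over basal fluorescence ratio from a 100 s FLIPR kinetic read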
# OXTR agonist cf – human OXTR agonism, confirmation; shares compounds with OXTR ag; activation, % at 3 µM; CHO-OTR cells, Fluo-8 calcium fluorescence, agonist; hit rate 20% among 390;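 active means mean activation above about 20% derived from the earlier single-dose screen, limit read from the data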;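 further: peak over minimum fluorescence ratio per well during a 100 second FLIPR read; 0% = DMSO alone and 100% = oxytocin high control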
# V1R ag counter 3x – V1R agonism in triplicate, counter-screen for OXTR agonists | shares compounds with OXTR ag | CHO-V1R cells, Fluo-8 calcium fluorescence, agonist | activation, % at 3 µM | hit rate 10% among 390 | AID 434991;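 active means mean activation over triplicate exceeds the hit threshold set in the earlier primary screen, cut at about 20% in these data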;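 further: peak over basal fluorescence ratio within a 100 second read; 0% = DMSO alone and 100% = 3 nM vasopressin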
# The depositor's hits bear a star; / = no result shown.
SMILES,TRPML3 ag,TRPN1 ag,V1aR counter,OXTR potentiator,OXTR ag,OXTR agonist cf,V1R ag counter 3x
NS(=O)(=O)c1ccc(CCNCc2ccccc2OCc2ccc(Cl)cc2)cc1,/,/,17,-25,28*,18,7
COCCN1C(=O)c2cc(C(=O)Nc3ccc(OC)c(OC)c3)ccc2C1Nc1ccc(OC)c(OC)c1 (stereo not drawn),1,0,0,-4,0,/,/
COc1cc(/C=C2\SC(=S)N(NC(=O)c3ccncc3)C2=O)ccc1O,7,13,14,-4,10,/,/
CC(c1ccccc1)N1CCC(CNC(=S)Nc2cccc(Cl)c2)C1 (stereo not drawn),3,2,16,-16,22*,18,8
Cc1ccc(NC(N)=S)cc1C,1,0,-1,-7,0,/,/
O=C(COC(=O)c1ccc(F)c(S(=O)(=O)N2CCOCC2)c1)NC1CC1,/,/,0,-4,2,/,/
Cc1cccc(C(=O)NC(=S)NNC(=O)Cc2ccccc2)c1,0,-1,8,-11,25*,45*,58*
CN(C)Cc1c(O)ccc2oc(Cc3ccccc3)cc12,2,2,14,-19,23*,1,1
C/C(=N\NC(=O)c1c(Cl)cnn1C)c1ccc(NC(=O)c2ccncc2)cc1,1,1,0,-8,-1,/,/
COc1cccc(/C=N/Nc2snc(SC)c2C#N)c1O,10,11,13,-10,21*,20*,11
Cc1ccc2nc(/C(C#N)=C/c3ccc(-c4ccccc4C(=O)O)o3)[nH]c2c1,/,/,27*,-23,39*,/,/
CC(=O)Nc1ccc(S(=O)(=O)Oc2ccc(N3C(=O)C4CCCCC4C3=O)cc2)cc1 (stereo not drawn),7,13,17,-11,24*,14,14
CC(C)=CCC[C@](C)(O)C1CC[C@]2(C)C1[C@H](O)CC1[C@@]3(C)CC[C@H](O[C@@H]4O[C@H](CO)[C@@H](O)[C@H](O)[C@H]4O[C@@H]4O[C@H](CO)[C@@H](O)[C@H](O)[C@H]4O)C(C)(C)C3CC[C@]12C (stereo partly drawn),/,/,38*,-12,70*,/,/
COc1ccc(NS(=O)(=O)c2ccc(-n3nnc4ccccc43)c([N+](=O)[O-])c2)cc1,2,8,8,-11,24*,13,8
CCc1ccc(OC(C)C(=O)Nc2ccc(S(=O)(=O)Nc3nccs3)cc2)cc1 (stereo not drawn),/,/,10,-14,20*,5,8
Cc1ccc(C)c(N2CCN(C(=O)c3cccn4c(=O)c5sccc5nc34)CC2)c1,1,0,9,-13,31*,10,5
Cc1ccc(Cl)cc1NC(=S)N/N=C/c1cccc2ccccc12,0,-1,1,-7,0,/,/
O=C1CN(C(=S)NC(=O)c2ccc(-c3ccccc3)cc2)CCN1,0,1,0,-3,0,/,/
O=C(Nc1ccc2c(c1)S(=O)(=O)N=C1CCCCCN12)c1ccccc1Cl,1,0,0,-11,0,/,/
CN1CCC(N(C)S(=O)(=O)c2ccc(NC(=O)COc3ccc(F)cc3)cc2)CC1,/,/,3,-3,4,/,/
Cc1sc(NC(=O)c2ccco2)c(C(c2cccnc2)N2CCN(CCO)CC2)c1C (stereo not drawn),1,0,-1,0,2,/,/
COC(=O)C1=C(C)N(C2CCCCC2)C(=O)/C1=C\c1cccs1,0,-2,-1,-10,-3,/,/
CCCc1nnc(NC(=O)Cn2c(=O)sc3ccccc32)s1,1,2,11,-9,21*,8,5
COc1ccc(-n2c(O)c(/C=N/NS(=O)(=O)c3ccc(C)cc3)c3ccccc3c2=O)cc1OC,1,-1,9,-16,32*,15,13
CCOc1ccc(S(=O)(=O)N2CCOCC2)cc1NC(=O)CSCc1ccc(C)cc1,/,/,0,-6,-2,/,/
SMILES,TRPML3 ag,TRPN1 ag,V1aR counter,OXTR potentiator,OXTR ag,OXTR agonist cf,V1R ag counter 3x
OCCCc1nc2n(n1)C(c1ccccc1)C=C(c1ccc(F)cc1)N2 (stereo not drawn),0,0,0,-7,-1,/,/
CCOCCCNc1nc2c(C)cccn2c(=O)c1/C=C1\SC(=S)N(CC(C)C)C1=O,1,0,1,-14,1,/,/
Cc1ccccc1C1=NC(C(F)(F)F)(C(F)(F)F)c2c(n(C)c(=O)n(C)c2=O)N1,0,0,0,-4,-1,/,/
C[C@H](CO)N1C[C@H](C)[C@@H](CN(C)C(=O)Nc2ccc(C(F)(F)F)cc2)Oc2ccc(NS(=O)(=O)c3cn(C)cn3)cc2C1=O,/,/,1,4,2,/,/
C1=C(CCNc2ncnc3c2[nH]c2ccccc23)CCCC1,8,21*,8,-8,21*,16,14
COc1ccc(/C=C2/SC(=S)N(NS(=O)(=O)c3ccccc3)C2=O)cc1,/,/,3,-6,0,/,/
COC(=O)C1=C(C)N(Cc2ccccc2)C(=O)N[C@H]1c1cccc(C(F)(F)F)c1,/,/,2,-17,-1,/,/
CC(Oc1cccc(Cl)c1)C(=O)Nc1ccc(S(=O)(=O)NC2=NCCCCC2)cc1 (stereo not drawn),/,/,10,-16,14,/,/
Cc1ccc(-n2c(C)cc(=O)cc2C)cc1[N+](=O)[O-],/,/,0,-12,0,/,/
CN1CCN(S(=O)(=O)c2ccc(N(C)Cc3ccc(C(F)(F)F)cc3)c([N+](=O)[O-])c2)CC1,/,/,16,-12,20*,10,6
COc1cc(CNCCc2c[nH]c3ccccc23)ccc1OCc1ccc(F)cc1,3,4,12,-8,22*,18,8
O=C(Oc1ccc(-c2cn3c(n2)SCC3)cc1)c1ccccc1,3,11,13,-12,27*,9,8
Cc1ccc(S(=O)(=O)Nc2ccc(C(=O)N3CCCC3)cc2)cc1,/,/,1,-4,0,/,/
Cc1cc(C)n(-c2nc(Nc3ccccc3)nc(-n3nc(C)cc3C)n2)n1,1,1,0,-7,0,/,/
CCOc1ccc(NS(=O)(=O)c2ccc(C(=O)NCC3(N(C)C)CCCCC3)cc2)cc1,/,/,19,-21,24*,12,8
Cc1ccc(/C(N)=N/OC(=O)CN(C)S(=O)(=O)c2ccc(C)cc2)cc1,/,/,4,-8,0,/,/
O=C(CN1CCN(C(=O)C2COc3ccccc3O2)CC1)Nc1ccc(F)cc1 (stereo not drawn),0,4,0,-1,0,/,/
O=C(CSc1n[nH]c(-c2ccncc2)n1)Nc1ccc(Cl)c(Cl)c1,/,/,7,-14,12,/,/
Cn1c(=O)c(C(=O)NNC(=O)c2ccccc2F)c(O)c2ccccc21,/,/,6,-11,20*,12,10
O=C(COC(=O)Cc1ccsc1)Nc1ccc(Br)cc1F,/,/,-1,-4,-2,/,/
COc1ccc(S(=O)(=O)N2CCCN(CCC(=O)Nc3cccc(C(F)(F)F)c3)CC2)cc1,2,4,17,-12,22*,8,6
